Reference: paper PMC6172068 (Cancer Science, 2018)
Marks after values point to notes of the source that are not given here.

Assay: Safety and tolerability
Type: in vivo, Japanese patients
Summary of the method: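 In this open-label study, once-daily oral dosing escalated 20–300 mg/d by Bayesian continual reassessment. DLTs were judged from Cycles 0 and 1, and MTD/RD came from the posterior mean DLT rate plus investigator assessment. Treatment-emergent AEs were graded by NCI-CTCAE v4.0 for seriousness, duration and relatedness. The safety analysis set comprised all patients given ≥1 dose.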

CCc1nc(C(N)=O)c(Nc2ccc(N3CCC(N4CCN(C)CC4)CC3)c(OC)c2)nc1NC1CCOCC1 [gilteritinib]
AEs leading to discontinuation of the study drug (20 mg (n = 1)): 0 n (%)
Any AE (20 mg (n = 1)): 1 (100%) n (%)
Deaths (20 mg (n = 1)): 0 n (%)
Drug-related AE (20 mg (n = 1)): 1 (100%) n (%)
Drug-related AEs leading to discontinuation of the study drug (20 mg (n = 1)): 0 n (%)
Drug-related grade ≥3 AEs (20 mg (n = 1)): 0 n (%)
Drug-related serious AEs (20 mg (n = 1)): 0 n (%)
Grade ≥3 AEs (20 mg (n = 1)): 1 (100%) n (%)
Serious AE: Acute cholangitis (20 mg (n = 1)): 0 n (%)
Serious AE: Bronchopneumonia (20 mg (n = 1)): 0 n (%)
Serious AE: Bronchopulmonary aspergillosis (20 mg (n = 1)): 0 n (%)
Serious AE: Cardiomyopathy (20 mg (n = 1)): 0 n (%)
Serious AE: Device-related infection (20 mg (n = 1)): 0 n (%)
Serious AE: Edema (20 mg (n = 1)): 0 n (%)
Serious AE: Febrile neutropenia (20 mg (n = 1)): 0 n (%)
Serious AE: Increased level of fibrin degradation products (20 mg (n = 1)): 0 n (%)
Serious AE: Pneumonia (20 mg (n = 1)): 0 n (%)
Serious AE: Sepsis (20 mg (n = 1)): 0 n (%)
Serious AE: Subdural hematoma (20 mg (n = 1)): 0 n (%)
Serious AEs (20 mg (n = 1)): 0 n (%)
AEs leading to discontinuation of the study drug (40 mg (n = 4)): 1 (25%) n (%)
Any AE (40 mg (n = 4)): 4 (100%) n (%)
Deaths (40 mg (n = 4)): 0 n (%)
Drug-related AE (40 mg (n = 4)): 3 (75%) n (%)
Drug-related AEs leading to discontinuation of the study drug (40 mg (n = 4)): 1 (25%) n (%)
Drug-related grade ≥3 AEs (40 mg (n = 4)): 1 (25%) n (%)
Drug-related serious AEs (40 mg (n = 4)): 1 (25%) n (%)
Grade ≥3 AEs (40 mg (n = 4)): 2 (50%) n (%)
Serious AE: Acute cholangitis (40 mg (n = 4)): 0 n (%)
Serious AE: Bronchopneumonia (40 mg (n = 4)): 0 n (%)
Serious AE: Bronchopulmonary aspergillosis (40 mg (n = 4)): 0 n (%)
Serious AE: Cardiomyopathy (40 mg (n = 4)): 0 n (%)
Serious AE: Device-related infection (40 mg (n = 4)): 1 (25%) n (%)
Serious AE: Edema (40 mg (n = 4)): 1 (25%) n (%)
Serious AE: Febrile neutropenia (40 mg (n = 4)): 0 n (%)
Serious AE: Increased level of fibrin degradation products (40 mg (n = 4)): 0 n (%)
Serious AE: Pneumonia (40 mg (n = 4)): 1 (25%) n (%)
Serious AE: Sepsis (40 mg (n = 4)): 0 n (%)
Serious AE: Subdural hematoma (40 mg (n = 4)): 0 n (%)
Serious AEs (40 mg (n = 4)): 1 (25%) n (%)
AE resulting in permanent discontinuation: pneumonia (40 mg/d): 1 n
AEs leading to discontinuation of the study drug (80 mg (n = 4)): 1 (25%) n (%)
Any AE (80 mg (n = 4)): 4 (100%) n (%)
Drug-related AE (80 mg (n = 4)): 3 (75%) n (%)
Drug-related AEs leading to discontinuation of the study drug (80 mg (n = 4)): 1 (25%) n (%)
Drug-related grade ≥3 AEs (80 mg (n = 4)): 1 (25%) n (%)
Drug-related serious AEs (80 mg (n = 4)): 1 (25%) n (%)
Grade ≥3 AEs (80 mg (n = 4)): 2 (50%) n (%)
Serious AE: Acute cholangitis (80 mg (n = 4)): 1 (25%) n (%)
Serious AE: Bronchopneumonia (80 mg (n = 4)): 1 (25%) n (%)
Serious AE: Bronchopulmonary aspergillosis (80 mg (n = 4)): 0 n (%)
Serious AE: Cardiomyopathy (80 mg (n = 4)): 0 n (%)
Serious AE: Device-related infection (80 mg (n = 4)): 0 n (%)
Serious AE: Edema (80 mg (n = 4)): 0 n (%)
Serious AE: Febrile neutropenia (80 mg (n = 4)): 0 n (%)
Serious AE: Increased level of fibrin degradation products (80 mg (n = 4)): 0 n (%)
Serious AE: Pneumonia (80 mg (n = 4)): 0 n (%)
Serious AE: Sepsis (80 mg (n = 4)): 1 (25%) n (%)
Serious AE: Subdural hematoma (80 mg (n = 4)): 1 (25%) n (%)
Serious AEs (80 mg (n = 4)): 1 (25%) n (%)
Deaths (80 mg (n = 4), cause of death considered related to the study drug): 1 (25%) ^a n (%)
AE resulting in permanent discontinuation: subdural hematoma (80 mg/d): 1 n
AEs leading to discontinuation of the study drug (120 mg (n = 4)): 0 n (%)
Any AE (120 mg (n = 4)): 4 (100%) n (%)
Deaths (120 mg (n = 4)): 0 n (%)
Drug-related AE (120 mg (n = 4)): 4 (100%) n (%)
Drug-related AEs leading to discontinuation of the study drug (120 mg (n = 4)): 0 n (%)
Drug-related grade ≥3 AEs (120 mg (n = 4)): 1 (25%) n (%)
Drug-related serious AEs (120 mg (n = 4)): 0 n (%)
Grade ≥3 AEs (120 mg (n = 4)): 2 (50%) n (%)
Serious AE: Acute cholangitis (120 mg (n = 4)): 0 n (%)
Serious AE: Bronchopneumonia (120 mg (n = 4)): 0 n (%)
Serious AE: Bronchopulmonary aspergillosis (120 mg (n = 4)): 0 n (%)
Serious AE: Cardiomyopathy (120 mg (n = 4)): 0 n (%)
Serious AE: Device-related infection (120 mg (n = 4)): 0 n (%)
Serious AE: Edema (120 mg (n = 4)): 0 n (%)
Serious AE: Febrile neutropenia (120 mg (n = 4)): 0 n (%)
Serious AE: Increased level of fibrin degradation products (120 mg (n = 4)): 0 n (%)
Serious AE: Pneumonia (120 mg (n = 4)): 0 n (%)
Serious AE: Sepsis (120 mg (n = 4)): 0 n (%)
Serious AE: Subdural hematoma (120 mg (n = 4)): 0 n (%)
Serious AEs (120 mg (n = 4)): 0 n (%)
DLT: grade 3 tumor lysis syndrome (120 mg/d): 1 n
AEs leading to discontinuation of the study drug (200 mg (n = 9)): 2 (22.2%) n (%)
Any AE (200 mg (n = 9)): 9 (100%) n (%)
Deaths (200 mg (n = 9)): 0 n (%)
Drug-related AE (200 mg (n = 9)): 9 (100%) n (%)
Drug-related AEs leading to discontinuation of the study drug (200 mg (n = 9)): 1 (11.1%) n (%)
Drug-related grade ≥3 AEs (200 mg (n = 9)): 4 (44.4%) n (%)
Drug-related serious AEs (200 mg (n = 9)): 2 (22.2%) n (%)
Grade ≥3 AEs (200 mg (n = 9)): 7 (77.8%) n (%)
Serious AE: Acute cholangitis (200 mg (n = 9)): 0 n (%)
Serious AE: Bronchopneumonia (200 mg (n = 9)): 0 n (%)
Serious AE: Bronchopulmonary aspergillosis (200 mg (n = 9)): 1 (11.1%) n (%)
Serious AE: Cardiomyopathy (200 mg (n = 9)): 1 (11.1%) n (%)
Serious AE: Device-related infection (200 mg (n = 9)): 0 n (%)
Serious AE: Edema (200 mg (n = 9)): 0 n (%)
Serious AE: Febrile neutropenia (200 mg (n = 9)): 1 (11.1%) n (%)
Serious AE: Increased level of fibrin degradation products (200 mg (n = 9)): 1 (11.1%) n (%)
Serious AE: Pneumonia (200 mg (n = 9)): 0 n (%)
Serious AE: Sepsis (200 mg (n = 9)): 0 n (%)
Serious AE: Subdural hematoma (200 mg (n = 9)): 1 (11.1%) n (%)
Serious AEs (200 mg (n = 9)): 5 (55.6%) n (%)
AE resulting in permanent discontinuation: elevated blood creatine phosphokinase (200 mg/d): 1 n
AE resulting in permanent discontinuation: delirium (200 mg/d, not considered drug-related): 1 n
AEs leading to discontinuation of the study drug (300 mg (n = 2)): 2 (100%) n (%)
Any AE (300 mg (n = 2)): 2 (100%) n (%)
Deaths (300 mg (n = 2)): 0 n (%)
Drug-related AE (300 mg (n = 2)): 2 (100%) n (%)
Drug-related AEs leading to discontinuation of the study drug (300 mg (n = 2)): 2 (100%) n (%)
Drug-related grade ≥3 AEs (300 mg (n = 2)): 2 (100%) n (%)
Drug-related serious AEs (300 mg (n = 2)): 0 n (%)
Grade ≥3 AEs (300 mg (n = 2)): 2 (100%) n (%)
Serious AE: Acute cholangitis (300 mg (n = 2)): 0 n (%)
Serious AE: Bronchopneumonia (300 mg (n = 2)): 0 n (%)
Serious AE: Bronchopulmonary aspergillosis (300 mg (n = 2)): 0 n (%)
Serious AE: Cardiomyopathy (300 mg (n = 2)): 0 n (%)
Serious AE: Device-related infection (300 mg (n = 2)): 0 n (%)
Serious AE: Edema (300 mg (n = 2)): 0 n (%)
Serious AE: Febrile neutropenia (300 mg (n = 2)): 0 n (%)
Serious AE: Increased level of fibrin degradation products (300 mg (n = 2)): 0 n (%)
Serious AE: Pneumonia (300 mg (n = 2)): 0 n (%)
Serious AE: Sepsis (300 mg (n = 2)): 0 n (%)
Serious AE: Subdural hematoma (300 mg (n = 2)): 0 n (%)
Serious AEs (300 mg (n = 2)): 0 n (%)
AE resulting in permanent discontinuation: elevated lactate dehydrogenase (300 mg/d): 1 n
AE resulting in permanent discontinuation: pneumonia (300 mg/d): 1 n
DLTs: grade 3 elevated blood lactate dehydrogenase, amylase, blood creatine phosphokinase levels, and syncope (300 mg/d): 2 n
patients with a dose decrease (2 patients): 8.3%
patients with dose interruptions (7 patients): 29.2%
Anemia (Grade 1-2, N = 24): 0 n (%)
Bone pain (Grade 1-2, N = 24): 1 (4.2%) n (%)
Constipation (Grade 1-2, N = 24): 4 (16.7%) n (%)
Corneal erosion (Grade 1-2, N = 24): 4 (16.7%) n (%)
Cough (Grade 1-2, N = 24): 3 (12.5%) n (%)
Diarrhea (Grade 1-2, N = 24): 6 (25%) n (%)
Disseminated intravascular coagulation (Grade 1-2, N = 24): 1 (4.2%) n (%)
Dysesthesia (Grade 1-2, N = 24): 2 (8.3%) n (%)
Dysgeusia (Grade 1-2, N = 24): 2 (8.3%) n (%)
ECG prolonged QT interval (Grade 1-2, N = 24): 1 (4.2%) n (%)
Elevated ALT (Grade 1-2, N = 24): 2 (8.3%) n (%)
Elevated AST (Grade 1-2, N = 24): 2 (8.3%) n (%)
Elevated blood creatine phosphokinase (Grade 1-2, N = 24): 6 (25%) n (%)
Elevated blood lactate dehydrogenase (Grade 1-2, N = 24): 7 (29.2%) n (%)
Elevated liver enzymes (ALT, AST, and alkaline phosphatase) (Grade 1-2, N = 24): 9 (37.5%) n (%)
Epistaxis (Grade 1-2, N = 24): 2 (8.3%) n (%)
Febrile neutropenia (Grade 1-2, N = 24): 2 (8.3%) n (%)
Headache (Grade 1-2, N = 24): 4 (16.7%) n (%)
Hematoma (Grade 1-2, N = 24): 2 (8.3%) n (%)
Hypertension (Grade 1-2, N = 24): 5 (20.8%) n (%)
Hypokalemia (Grade 1-2, N = 24): 2 (8.3%) n (%)
Hypotension (Grade 1-2, N = 24): 2 (8.3%) n (%)
Hypoxia (Grade 1-2, N = 24): 2 (8.3%) n (%)
Increased amylase (Grade 1-2, N = 24): 1 (4.2%) n (%)
Insomnia (Grade 1-2, N = 24): 2 (8.3%) n (%)
Lung infection (Grade 1-2, N = 24): 1 (4.2%) n (%)
Nausea (Grade 1-2, N = 24): 4 (16.7%) n (%)
Pleural effusion (Grade 1-2, N = 24): 3 (12.5%) n (%)
Pneumonia (Grade 1-2, N = 24): 1 (4.2%) n (%)
Pyrexia (Grade 1-2, N = 24): 7 (29.2%) n (%)
Rash (Grade 1-2, N = 24): 3 (12.5%) n (%)
Renal impairment (Grade 1-2, N = 24): 5 (20.8%) n (%)
Sepsis (Grade 1-2, N = 24): 1 (4.2%) n (%)
Somnolence (Grade 1-2, N = 24): 3 (12.5%) n (%)
